Where “and” joins values, the source holds several entries; their conditions need not be identical. Identical values can stand only once.
How the values were obtained:
[1] = system: influenza A and B viruses; experiment: Plaque reduction assay, summary over the tested panel of viruses; type: cell-based; conditions: Influenza A virus, read-out: EC50 values against these viruses
[2] = system: A/Washington/29/2009 (H1N1); type: cell-based, influenza A virus; conditions: NMS-873 1 or 3 μM, oseltamivir carboxylate 1 μM
[3] = system: B/Wisconsin/1/2010 (Yamagata); experiment: Viral titer reduction at high MOI; type: cell-based, influenza B virus; conditions: both 12 h p.i. and 24 h p.i., MOI of 1, MDCK
[4] = system: A/WSN/33 (H1N1); type: cell-based, influenza A virus
[5] = system: A549 cells; experiment: Cellular cytotoxicity in A549 cells; type: cell-based, human; conditions: 3 μM
How it was run: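 A549 human alveolar epithelial cells were incubated with serial concentrations of the test compound, up to 3 μM, for 24 or 48 h. Cell viability was then measured by neutral red uptake.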

[6] = system: A/WSN/33 (H1N1); experiment: Time-of-addition experiment in MDCK cells; type: cell-based, influenza A virus; conditions: NMS-873 1.8 μM; for antiviral activity when added at 8 h post infection / effect on virus replication when present before or during infection: oseltamivir carboxylate 1 μM
[7] = system: A/WSN/33 (H1N1) viral proteins; type: cell-based, influenza A virus
[8] = system: influenza vRNPs (NP) nuclear export; type: cell-based, influenza A virus
[9] = system: MDCK cells; conditions: MDCK cells treated for 48 h
[10] = in vitro; conditions: dog

SMILES	EC50 [1] [nM]	antiviral activity (viral titer) [2]	reduction of viral titer ([3]; 1 μM)	inhibition of virus (viral titer) ([3]; 3 μM)	reduction of viral titer [4]	cytotoxicity at highest drug concentration tested [5]	antiviral efficacy when added at 6 h post infection [6]	antiviral activity when added at 8 h post infection [6]	effect on virus replication when present before or during infection [6]	levels of other viral proteins PA, PB1, HA and NS1 [7]	protein expression levels of M1 and NP [7]	NP subcellular localization [8]	virus entry and NP nuclear import [8]	concentration up to which no cellular cytotoxicity was observed [9]	CC50 [10] [nM]
Cc1cc(OCc2nnc(SC3CCCC3)n2-c2cccnc2)ccc1-c1ccc(S(C)(=O)=O)cc1 [NMS-873]	28 to 56	potent antiviral activity	more than 1.8 log10 units	completely inhibited	1.3–1.4 log10 units and 2.2–3.1 log10 units	not cytotoxic	dramatically decreased	completely abolished	no antiviral activity was observed	broadly reduced	significantly reduced	NP largely accumulated in the nucleus	neither affected the virus entry nor NP nuclear import	up to 1.85 μM	2720 ± 30
CCC(CC)O[C@@H]1C=C(C(=O)O)C[C@H](N)[C@H]1NC(C)=O [Oseltamivir carboxylate]	–	–	–	–	2.1–2.5 log10 units	–	–	potent inhibition	no effect	–	–	–	–	–	–

From paper PMC6482079 (European journal of pharmaceutical sciences : official …, 2019)
